In ChEMBL document CHEMBL2396601, “Synthesis and antiprotozoal activity of dicationic m-terphenyl and 1,3-dipyridylbenzene derivatives” (J Med Chem, 2013):
Active and inactive are the calls of the source. No cut-off for these calls is given here.

What was measured:
[1] = Selectivity index, ratio of IC50 for rat L6 cells to IC50 for Trypanosoma cruzi Tulahuen C2C4; format: toxicity, cell-based; settings: read-out: Ratio IC50
Procedure, shortened: (§1)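 Selectivity index is IC50 against L6 rat myoblast cells divided by IC50 against the named parasite.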

[2] = system: L6; assay: Cytotoxicity against rat L6 cells after 72 hrs by Alamar Blue assay; format: cell-based; settings: L6, 72 h
Procedure, shortened: (§2)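 Uses T. b. rhodesiense STIB900, T. cruzi Tulahuen C2C4 LacZ intracellular amastigotes, or L6 rat myoblasts depending on line.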

[3] = system: Trypanosoma cruzi; assay: Antiprotozoal activity against intracellular amastigote form of Trypanosoma cruzi Tulahuen C2C4 expressing LacZ infected in rat L6 cells after 48 hrs; format: functional, organism-based; settings: Tulahuen C2C4, L6, 48 h; procedure, shortened: as §2
[4] = Selectivity index, ratio of IC50 for rat L6 cells to IC50 for Plasmodium falciparum K1; format: toxicity, cell-based; settings: L6 cells, read-out: Ratio IC50; procedure, shortened: as §1
[5] = system: Plasmodium falciparum; assay: Antiprotozoal activity against chloroquine-resistant Plasmodium falciparum K1 after 48 hrs by [3H]-hypoxanthine incorporation assay; format: functional, organism-based; settings: Plasmodium falciparum, K1
[6] = Selectivity index, ratio of IC50 for rat L6 cells to IC50 for Trypanosoma brucei rhodesiense STIB900; format: toxicity, cell-based; settings: L6 cells, read-out: Ratio IC50; procedure, shortened: as §1
[7] = system: Trypanosoma brucei rhodesiense; assay: Antiprotozoal activity against Trypanosoma brucei rhodesiense STIB900 after 72 hrs by Alamar Blue assay; format: functional, organism-based; settings: Trypanosoma brucei, STIB900, 72 h; procedure, shortened: as §2
[8] = system: Leishmania amazonensis; assay: Antiprotozoal activity against intracellular amastigote form of Leishmania amazonensis infected in CD1 mouse macrophages after 72 hrs by […]; format: functional, organism-based
[9] = Selectivity index, ratio of IC50 for rat L6 cells to IC50 for Leishmania amazonensis; format: toxicity, cell-based; settings: read-out: Ratio IC50; procedure, shortened: as §1
[10] = system: Trypanosoma brucei rhodesiense; assay: Antiprotozoal activity against Trypanosoma brucei rhodesiense STIB900 infected in NMRI mouse assessed as host mean survival days at 5 mg/kg, ip qd for 4 days; format: functional; settings: route intraperitoneal
Procedure, shortened: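 Acute-stage HAT mouse model infected with STIB900. Cure means survival to 60 days after infection with no parasitemia relapse. Mean survival days are counted from infection and use every mouse: relapsed mice, plus cured mice entered as >60 days.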

[11] = system: Trypanosoma brucei rhodesiense; assay: Antiprotozoal activity against Trypanosoma brucei rhodesiense STIB900 infected in NMRI mouse assessed as reduction of parasitemia relapse at 5 mg/kg, ip qd for 4 days; format: functional, organism-based; parameters: dose 5 mg/kg
Procedure, shortened: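 Mouse model of acute (early) stage HAT with T. b. rhodesiense STIB900, groups of 4 mice. Amidines dosed intraperitoneally, 4 daily doses of 5 mg/kg or single doses; prodrugs dosed orally, 4 daily doses of 25 mg/kg. Cure means survival to 60 days after infection with no parasitemia relapse. Mean survival days counts all mice, with cured mice scored as >60 days.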

Structure (SMILES)	selectivity ratio [1]	IC50 [2]	IC50 [3]	selectivity ratio [4]	IC50 [5]	selectivity ratio [6]	IC50 [7]	IC50 [8]	selectivity ratio [9]	MSD [10]	Activity [11]
O=C(Cn1ccnc1[N+](=O)[O-])NCc1ccccc1 [BENZNIDAZOLE]	115	> 150 µM	1.3 µM	–	–	–	–	–	–	–	–
CC1(C)CN=C(c2ccc(-c3cc(-c4ccc(C5=NCC(C)(C)CN5)cc4)cc([N+](=O)[O-])c3)cc2)NC1	–	> 150 µM	> 150 µM	> 46800	0.003 µM	> 217	0.692 µM	–	–	–	–
N=C(N)c1ccc(-c2cc(Cl)cc(-c3cccc(C(=N)N)c3)c2)cc1	< 1	12.7 µM	46.6 µM	1250	0.01 µM	130	0.097 µM	–	–	–	–
CC(C)Oc1ccc(NC(=N)c2ccccn2)cc1-c1cc(Cl)cc(-c2ccccc2)c1	1	3.77 µM	2.98 µM	1	3.08 µM	< 1	12.3 µM	1.88 µM	2	–	–
Cl.Cl.N=C(N)c1ccc(-c2cc(O)cc(-c3ccc(C(=N)N)cc3)c2)cc1	< 1	> 150 µM	> 150 µM	> 3950	0.038 µM	> 37500	0.004 µM	–	–	>41.25 days	–
N=C(Nc1ccc(-c2cccc(-c3cccc(NC(=N)c4ccccc4)c3)c2)cc1)c1ccccc1	1	2.52 µM	2.14 µM	66	0.038 µM	4	0.635 µM	0.907 µM	3	–	–
CC1(C)CN=C(c2cccc(-c3cccc(-c4cccc(C5=NCC(C)(C)CN5)c4)c3)c2)NC1	1	56.6 µM	45.4 µM	9500	0.006 µM	70	0.809 µM	–	–	–	–
N=C(N)c1cccc(-c2cc(Cl)cc(-c3cccc(C(=N)N)c3)c2)c1	< 1	30.9 µM	50.2 µM	944	0.033 µM	709	0.044 µM	–	–	–	–
COc1cc(-c2ccc(C(=N)N)cc2)cc(-c2ccc(C(=N)N)cc2)c1.Cl.Cl	< 1	33 µM	59.1 µM	693	0.048 µM	7270	0.005 µM	–	–	>38 days	–
Cl.Cl.N=C(N)c1ccc(-c2cc(-c3ccc(C(=N)N)cc3)cc([N+](=O)[O-])c2)cc1	> 2	> 150 µM	57.2 µM	> 8380	0.018 µM	> 7480	0.02 µM	–	–	20 days	inactive
Cl.Cl.Cl.N=C(N)c1ccc(-c2cc(Cl)cc(-c3ccc(C(=N)N)cc3)c2)cc1	< 1	21.9 µM	65.5 µM	561	0.039 µM	700	0.031 µM	–	–	15.25 days	inactive
N=C(Nc1ccc(-c2cc(Cl)cc(-c3cccc(NC(=N)c4ccccc4)c3)c2)cc1)c1ccccc1	1	2.27 µM	2.04 µM	58	0.039 µM	13	0.178 µM	1.02 µM	2	–	–
N=C(N)c1ccnc(-c2cccc(-c3cc(C(=N)N)ccn3)c2)c1	–	> 150 µM	> 150 µM	> 1940	0.077 µM	> 128	1.17 µM	–	–	–	–
Cl.Cl.c1cc(-c2ccc(C3=NCCN3)cc2)cc(-c2ccc(C3=NCCN3)cc2)c1	< 1	2.55 µM	18.9 µM	35	0.073 µM	37	0.068 µM	–	–	9.25 days	inactive
N=C(N)c1ccc(-c2ccc(-c3ccc(C(=N)N)cc3)o2)cc1 [FURAMIDINE]	–	–	23.3 µM	–	0.014 µM	–	0.003 µM	–	–	>46 days	–
Cl.Cl.N=C(N)c1ccc(-c2cc(N)cc(-c3ccc(C(=N)N)cc3)c2)cc1	> 1	> 150 µM	149 µM	> 1100	0.136 µM	> 39800	0.004 µM	–	–	>35 days	inactive
